Measured values published in ChEMBL document CHEMBL5058577, “EUbOPEN Chemogenomics Library 2 (Multiplex)” (2022).

Test system: U2OS
Assay: Multiplex assay against U2OS
Type: toxicity, cell-based
Conditions: human
How it was run: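 On a CQ1 microscope at 37°C and 5% CO2, live cells were imaged after compound addition. They had been stained at seeding with Hoechst33342, BioTracker Green Microtubule Cytoskeleton Dye, MitoTracker Red and Annexin V Alexa Fluor 680. CellPathfinder machine-learning gating assigned cells to Hoechst high-intensity objects or normal cells, normal cells to healthy, pyknosed or fragmented nuclei, and pyknosed cells to mitotic or apoptotic. Tubulin, mitochondrial-mass and membrane-permeability phenotypes are per cents of healthy-nucleus cells.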

[1] = 12 h, 1 µM, compound concentration 1 uM, replicate 1
[2] = 12 h, 1 µM, compound concentration 1 uM, replicate 2
[3] = 12 h, 10 µM, compound concentration 10 uM, replicate 1
[4] = 12 h, 10 µM, compound concentration 10 uM, replicate 2
[5] = 24 h, 1 µM, compound concentration 1 uM, replicate 1
[6] = 24 h, 1 µM, compound concentration 1 uM, replicate 2
[7] = 24 h, 10 µM, compound concentration 10 uM, replicate 1
[8] = 24 h, 10 µM, compound concentration 10 uM, replicate 2
[9] = 48 h, 1 µM, compound concentration 1 uM, replicate 1
[10] = 48 h, 1 µM, compound concentration 1 uM, replicate 2
[11] = 48 h, 10 µM, compound concentration 10 uM, replicate 1
[12] = 48 h, 10 µM, compound concentration 10 uM, replicate 2

N[C@@]1(C(=O)O)CO[C@H]2[C@H](C(=O)O)[C@H]21 [LY-379268]
Population Apoptotic (%) [1]: 85%
Population Fragmented Nuclei (%) [1]: 20%
Population Healthy Nuclei (%) [1]: 76%
Population Hoechst High Intensity Objects (%) [1]: 0%
Population Membrane Permeable-Phenotype (%) [1]: 2%
Population Mitochondria Different-Phenotype (%) [1]: 1%
Population Mitotic Cells (%) [1]: 14%
Population Normal (%) [1]: 99%
Population Pyknosed Nuclei (%) [1]: 3%
Population Tubulin-Different-Phenotype (%) [1]: 1%
Total Cell Count [1]: 211
Population Apoptotic (%) [2]: 100%
Population Fragmented Nuclei (%) [2]: 17%
Population Healthy Nuclei (%) [2]: 79%
Population Membrane Permeable-Phenotype (%) [2]: 8%
Population Mitochondria Different-Phenotype (%) [2]: 2%
Population Mitotic Cells (%) [2]: 0%
Population Pyknosed Nuclei (%) [2]: 2%
Population Tubulin-Different-Phenotype (%) [2]: 3%
Total Cell Count [2]: 108
Population Apoptotic (%) [3]: 63%
Population Fragmented Nuclei (%) [3]: 30%
Population Healthy Nuclei (%) [3]: 61%
Population Hoechst High Intensity Objects (%) [3]: 0%
Population Membrane Permeable-Phenotype (%) [3]: 8%
Population Mitochondria Different-Phenotype (%) [3]: 2%
Population Mitotic Cells (%) [3]: 36%
Population Normal (%) [3]: 99%
Population Pyknosed Nuclei (%) [3]: 7%
Population Tubulin-Different-Phenotype (%) [3]: 3%
Total Cell Count [3]: 264
Population Apoptotic (%) [4]: 80%
Population Fragmented Nuclei (%) [4]: 19%
Population Healthy Nuclei (%) [4]: 77%
Population Hoechst High Intensity Objects (%) [4]: 1%
Population Membrane Permeable-Phenotype (%) [4]: 4%
Population Mitochondria Different-Phenotype (%) [4]: 1%
Population Mitotic Cells (%) [4]: 20%
Population Normal (%) [4]: 98%
Population Pyknosed Nuclei (%) [4]: 3%
Population Tubulin-Different-Phenotype (%) [4]: 1%
Total Cell Count [4]: 143
Population Apoptotic (%) [5]: 88%
Population Fragmented Nuclei (%) [5]: 20%
Population Healthy Nuclei (%) [5]: 71%
Population Hoechst High Intensity Objects (%) [5]: 1%
Population Membrane Permeable-Phenotype (%) [5]: 1%
Population Mitochondria Different-Phenotype (%) [5]: 1%
Population Mitotic Cells (%) [5]: 11%
Population Normal (%) [5]: 98%
Population Pyknosed Nuclei (%) [5]: 7%
Population Tubulin-Different-Phenotype (%) [5]: 1%
Total Cell Count [5]: 245
Population Apoptotic (%) [6]: 100%
Population Fragmented Nuclei (%) [6]: 11%
Population Healthy Nuclei (%) [6]: 79%
Population Hoechst High Intensity Objects (%) [6]: 0%
Population Membrane Permeable-Phenotype (%) [6]: 12%
Population Mitochondria Different-Phenotype (%) [6]: 2%
Population Mitotic Cells (%) [6]: 0%
Population Normal (%) [6]: 100%
Population Pyknosed Nuclei (%) [6]: 9%
Population Tubulin-Different-Phenotype (%) [6]: 6%
Total Cell Count [6]: 133
Population Apoptotic (%) [7]: 81%
Population Fragmented Nuclei (%) [7]: 25%
Population Healthy Nuclei (%) [7]: 66%
Population Hoechst High Intensity Objects (%) [7]: 1%
Population Membrane Permeable-Phenotype (%) [7]: 8%
Population Mitochondria Different-Phenotype (%) [7]: 1%
Population Mitotic Cells (%) [7]: 18%
Population Normal (%) [7]: 98%
Population Pyknosed Nuclei (%) [7]: 7%
Population Tubulin-Different-Phenotype (%) [7]: 2%
Total Cell Count [7]: 284
Population Apoptotic (%) [8]: 90%
Population Fragmented Nuclei (%) [8]: 16%
Population Healthy Nuclei (%) [8]: 77%
Population Membrane Permeable-Phenotype (%) [8]: 4%
Population Mitochondria Different-Phenotype (%) [8]: 4%
Population Mitotic Cells (%) [8]: 10%
Population Pyknosed Nuclei (%) [8]: 6%
Population Tubulin-Different-Phenotype (%) [8]: 4%
Total Cell Count [8]: 165
Population Apoptotic (%) [9]: 92%
Population Fragmented Nuclei (%) [9]: 13%
Population Healthy Nuclei (%) [9]: 79%
Population Hoechst High Intensity Objects (%) [9]: 1%
Population Membrane Permeable-Phenotype (%) [9]: 3%
Population Mitochondria Different-Phenotype (%) [9]: 2%
Population Mitotic Cells (%) [9]: 7%
Population Normal (%) [9]: 98%
Population Pyknosed Nuclei (%) [9]: 7%
Population Tubulin-Different-Phenotype (%) [9]: 3%
Total Cell Count [9]: 348
Population Apoptotic (%) [10]: 100%
Population Fragmented Nuclei (%) [10]: 15%
Population Healthy Nuclei (%) [10]: 72%
Population Hoechst High Intensity Objects (%) [10]: 2%
Population Membrane Permeable-Phenotype (%) [10]: 11%
Population Mitochondria Different-Phenotype (%) [10]: 5%
Population Mitotic Cells (%) [10]: 0%
Population Normal (%) [10]: 97%
Population Pyknosed Nuclei (%) [10]: 12%
Population Tubulin-Different-Phenotype (%) [10]: 5%
Total Cell Count [10]: 178
Population Apoptotic (%) [11]: 92%
Population Fragmented Nuclei (%) [11]: 24%
Population Healthy Nuclei (%) [11]: 68%
Population Hoechst High Intensity Objects (%) [11]: 2%
Population Membrane Permeable-Phenotype (%) [11]: 9%
Population Mitochondria Different-Phenotype (%) [11]: 2%
Population Mitotic Cells (%) [11]: 7%
Population Normal (%) [11]: 97%
Population Pyknosed Nuclei (%) [11]: 7%
Population Tubulin-Different-Phenotype (%) [11]: 3%
Total Cell Count [11]: 383
Population Apoptotic (%) [12]: 90%
Population Fragmented Nuclei (%) [12]: 11%
Population Healthy Nuclei (%) [12]: 83%
Population Membrane Permeable-Phenotype (%) [12]: 3%
Population Mitotic Cells (%) [12]: 9%
Population Pyknosed Nuclei (%) [12]: 4%
Total Cell Count [12]: 228
